Drawing on ChEMBL document CHEMBL1126891 (J Med Chem, 1993), this text covers inhibition, IC50 and EC50 for 21 compounds.

Series [1] addresses T1, DNA polymerase alpha catalytic subunit (Homo sapiens, UniProt P09884).
T1 sequence (P09884 whole entry): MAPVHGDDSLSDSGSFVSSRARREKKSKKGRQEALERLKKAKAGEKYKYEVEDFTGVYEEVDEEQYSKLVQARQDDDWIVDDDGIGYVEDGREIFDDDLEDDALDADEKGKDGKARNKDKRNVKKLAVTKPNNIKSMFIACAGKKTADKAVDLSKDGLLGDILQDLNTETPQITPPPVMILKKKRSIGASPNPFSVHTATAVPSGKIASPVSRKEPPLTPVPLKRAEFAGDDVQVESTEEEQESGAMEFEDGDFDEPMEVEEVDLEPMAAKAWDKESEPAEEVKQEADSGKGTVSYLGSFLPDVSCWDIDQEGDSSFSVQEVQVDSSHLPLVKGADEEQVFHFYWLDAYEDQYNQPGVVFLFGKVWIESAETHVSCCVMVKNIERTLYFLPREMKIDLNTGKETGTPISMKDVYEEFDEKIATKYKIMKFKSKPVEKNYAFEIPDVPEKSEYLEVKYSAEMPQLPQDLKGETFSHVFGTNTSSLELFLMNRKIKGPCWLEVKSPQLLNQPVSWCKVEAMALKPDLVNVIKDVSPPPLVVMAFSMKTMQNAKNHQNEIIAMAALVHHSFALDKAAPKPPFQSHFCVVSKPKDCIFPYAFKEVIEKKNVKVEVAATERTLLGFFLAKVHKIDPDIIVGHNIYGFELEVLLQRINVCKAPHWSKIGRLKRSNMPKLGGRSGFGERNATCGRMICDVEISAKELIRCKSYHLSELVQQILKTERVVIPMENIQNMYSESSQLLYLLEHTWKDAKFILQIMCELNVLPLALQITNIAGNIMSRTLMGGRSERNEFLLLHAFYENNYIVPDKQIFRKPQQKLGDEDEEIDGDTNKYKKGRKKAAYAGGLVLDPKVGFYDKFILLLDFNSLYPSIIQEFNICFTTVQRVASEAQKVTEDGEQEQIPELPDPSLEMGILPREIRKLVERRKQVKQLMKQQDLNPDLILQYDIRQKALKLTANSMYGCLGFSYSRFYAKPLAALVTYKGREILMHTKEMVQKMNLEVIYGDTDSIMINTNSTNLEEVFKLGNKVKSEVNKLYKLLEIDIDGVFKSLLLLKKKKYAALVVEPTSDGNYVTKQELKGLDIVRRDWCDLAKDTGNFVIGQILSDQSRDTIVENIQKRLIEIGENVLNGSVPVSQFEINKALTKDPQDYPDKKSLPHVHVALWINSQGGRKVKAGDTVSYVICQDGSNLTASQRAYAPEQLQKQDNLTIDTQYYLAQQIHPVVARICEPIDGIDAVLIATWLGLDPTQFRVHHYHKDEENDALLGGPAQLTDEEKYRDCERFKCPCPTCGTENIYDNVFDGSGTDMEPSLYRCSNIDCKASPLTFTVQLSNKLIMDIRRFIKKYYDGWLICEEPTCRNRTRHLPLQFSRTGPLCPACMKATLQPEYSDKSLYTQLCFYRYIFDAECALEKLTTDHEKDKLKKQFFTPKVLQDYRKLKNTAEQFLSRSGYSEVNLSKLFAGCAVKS
As to the kind of experiment: Percent inhibition of DNA polymerase alpha at 100 uM.

The nature of series [2]: Toxicity observed in vero cells. The series is classed as cell-based. Particulars: Chlorocebus sabaeus.
In a further series the test system is Human alphaherpesvirus 2. Description: Inhibitory activity against Herpes simplex virus 2 in vero cells at 100 uM. The series is classed as functional. Particulars: Human alphaherpesvirus 2, Vero.
Series [3] deals with Vero. Description: Inhibitory concentration against HSV-1 in vero cells. Format: functional, cell-based. Particulars: Chlorocebus sabaeus.
Series [4] addresses T1, DNA polymerase alpha catalytic subunit. Description: Effective concentration against DNA polymerase alpha. The series is classed as single protein. The method in brief:
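DNA polymerase α enzyme assay using activated calf thymus DNA as template, with no NaCl or KCl added.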

Series [5] deals with Vero. As to the kind of experiment: Inhibitory concentration against HSV-2 in vero cells. Format: functional, cell-based. Particulars: Chlorocebus sabaeus. In outline:
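HSV-2 plaque reduction assay in Vero cells; the value is reported as IC50 in µM.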

The subject of series [6] is Vero. Description: Cytotoxicity against vero cells. Format: cell-based. Particulars: Chlorocebus sabaeus.
Series [7] deals with MRC5. As to the kind of experiment: Inhibitory concentration against VZV in MRC5 cells. Format: functional, cell-based. Particulars: Homo sapiens.
The subject of series [8] is MRC5. As to the kind of experiment: Inhibitory concentration against human cytomegalovirus (HCMV1) in MRC5 cells. Format: functional, cell-based.
The next series has as its system Nucleic Acid. As to the kind of experiment: Effective concentration against DNA polymerase of Herpes simplex virus 2 (HSV-2). The series is classed as nucleic-acid assay, Human alphaherpesvirus 2.

A word on the inhibition: it is the percentage by which the read-out fell short of the control. A higher inhibition goes with a response far below the control. Regarding `COc1cc2c(cc1CO)CC[C@H]1[C@](C)(CO)CCC[C@]21C`, the results for the inhibition in series [1] and in [2] were 3% and 100%, respectively.

In [1], `COc1ccc2c(c1)[C@@]1(C)CCC[C@@](C)(C(=O)O)[C@@H]1CC2` yielded an inhibition of 4%. At 100 µM the inhibition in the series with Human alphaherpesvirus 2 was 31%.

In the series on Human alphaherpesvirus 2, `COc1ccc2c(c1)[C@@]1(C)CC[C@@H](O)[C@@](C)(CO)[C@@H]1CC2` gave an inhibition at 100 µM of 36%.

What is called IC50 is the midpoint of a concentration-inhibition curve. High values mean lower potency, low ones higher potency. A word on the EC50: it is the concentration that produces a half-maximal response. High values mean a need for much substance, low ones an effect from little substance. On to `C[C@@]1(CO)[C@@H](O)CC[C@]2(C)c3cc(O)c(CO)cc3CC[C@@H]12`, for which the 50% inhibitory concentration (IC50) in the series with Vero [3] is 198 µM; with Vero [5], more than 100 µM; in the series with Vero [6] it was more than 500 µM; in the series on MRC5 [7] it was more than 100 µM; in the series with MRC5 [8], more than 100 µM. A half-maximal effect in series [4] (EC50) was put at 7 µM. Also, the inhibition at 100 µM with Human alphaherpesvirus 2 was 19%.

In the case of `COC(=O)[C@]1(C)CCC[C@]2(C)c3cc(OC)c(CO)cc3CC[C@@H]12`, in the series on Human alphaherpesvirus 2, the inhibition at 100 µM stood at 100%.

`COc1cc2c(cc1CO)CC[C@H]1[C@](C)(C(=O)O)CCC[C@]21C`: the inhibition at 100 µM in the series on Human alphaherpesvirus 2 stood at 13%.

`C[C@@]1(CO)[C@H](O)CC[C@]2(C)c3cc(O)c(CO)cc3CC[C@@H]12`: the half-inhibitory concentration (IC50) is 133 µM in the series on Vero [3]; more than 100 µM with Vero [5]; more than 500 µM in the series with Vero [6]; more than 100 µM in the series with MRC5 [7]; 76 µM in the series on MRC5 [8]. In series [4], this compound came in with a 50% effective concentration (EC50) of 4 µM. The compound also yielded an inhibition at 100 µM in the series with Human alphaherpesvirus 2 of 90%.

Consider `C[C@@]1(CO)[C@@H](O)CC[C@]2(C)c3cc(O)ccc3CC[C@@H]12`, for which, in the series with Human alphaherpesvirus 2, the inhibition at 100 µM was found to be 34%.

In the series with Human alphaherpesvirus 2, `COc1ccc2c(c1)[C@@]1(C)CC[C@H](O)[C@@](C)(CO)[C@@H]1CC2` displayed an inhibition at 100 µM of 10%.

In the series on Human alphaherpesvirus 2, `C[C@@]1(C(=O)O)CCC[C@]2(C)c3cc(O)c(CO)cc3CC[C@@H]12` had an inhibition at 100 µM of 15%.

As to `C[C@@]1(CO)[C@H](O)CC[C@@]2(C)c3cc(O)c(CO)cc3CC[C@@H]12`, the IC50 with Vero [3] is 222 µM; in the series on Vero [5], more than 100 µM; in the series on Vero [6] it was more than 500 µM; with MRC5 [7], more than 100 µM; in the series with MRC5 [8] it was more than 100 µM.

In turn, `C[C@@]1(CO)[C@H](O)CC[C@]2(C)C3=C[C@H](O)[C@H](CO)C[C@@H]3CC[C@@H]12` came in with an inhibition at 100 µM in the series with Human alphaherpesvirus 2 of 0%.

As to `COc1cc2c(cc1CO)CC[C@H]1[C@](C)(CO)[C@H](O)CC[C@]21C`, the IC50 in the series on Vero [3] was more than 100 µM; in the series with Vero [5], more than 100 µM; in the series with Vero [6], more than 500 µM; in the series on MRC5 [7] it was more than 100 µM; in the series on MRC5 [8], more than 100 µM.

Consider `C[C@@]1(C(=O)O)CCC[C@]2(C)c3cc(O)c(C=O)cc3CC[C@@H]12`, for which the midpoint of the response in series [4], the EC50, lay at 5 µM. This compound also displayed an inhibition at 100 µM in the series on Human alphaherpesvirus 2 of 0%.

In turn, `C[C@@]1(CO)CCC[C@]2(C)c3cc(O)c(CO)cc3CC[C@@H]12` registered an inhibition at 100 µM in the series with Human alphaherpesvirus 2 of 0%.

Turning to `COC(=O)[C@]1(C)CCC[C@]2(C)c3cc(OC)c(C=O)cc3CC[C@@H]12`, the inhibition in series [2] is recorded as 100%.

In [4], `C[C@@]1(CO)[C@H](O)CC[C@]2(C)c3cc(O)ccc3CC[C@@H]12` had an EC50 of 8 µM. In the series on Human alphaherpesvirus 2, this compound came in with an inhibition at 100 µM of 25%.

In [4], `COc1ccc2c(c1)[C@@]1(C)CCC[C@@](C)(N)[C@@H]1CC2` had a concentration giving a half-maximal response (EC50) of 1 µM. The same compound registered an inhibition at 100 µM in the series with Human alphaherpesvirus 2 of 100%.

For the compound `COc1cc2c(cc1CO)CC[C@H]1[C@](C)(CO)[C@@H](O)CC[C@]21C`, the IC50 is more than 100 µM with Vero [3]; more than 100 µM with Vero [5]; more than 500 µM with Vero [6]; more than 100 µM in the series on MRC5 [7]; more than 100 µM in the series on MRC5 [8].

Take `C[C@@]1(CO)[C@@H](O)CC[C@@]2(C)c3cc(O)c(CO)cc3CC[C@@H]12`: the half-maximal inhibitory concentration (IC50) is more than 200 µM in the series on Vero [3]; more than 100 µM in the series on Vero [5]; more than 500 µM with Vero [6]; more than 100 µM in the series on MRC5 [7]; more than 100 µM in the series on MRC5 [8].

As to `C[C@@]1(CO)[C@H](O)CC[C@@]2(C)[C@H]1CC[C@H]1C[C@@H]3C[C@@]12CC[C@]3(O)CO` [APHIDICOLIN], the EC50 with Nucleic Acid was found to be 5 µM.
